Paper PMC12750372 (Acta Pharmaceutica Sinica. B, 2025)

What was measured:
[1] = tested on: CREB-mediated transcription; settings: read-out: IC50 in CREB Renilla luciferase reporter assay; cited from earlier work
KIX/KID interaction = settings: up to 50 μmol/L; cited from earlier work
[2] = tested on: CREB-mediated gene transcription; assay: CREB Renilla luciferase; type: cell-based; settings: read-out: CREB inhibition IC50; inhibition of CREB-mediated gene transcription in HEK 293T cells, CRE-RLuc, 30 min peptide then Fsk 10 μmol/L for 5 h
How it was run: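 HEK 293T cells were transfected for 3 h with 2 μg pCRE-RLuc (Renilla luciferase driven by three CRE copies) by lipofection, then replated overnight. Peptides at graded concentrations were added for 30 min before forskolin (10 μmol/L), then incubated 5 h at 37 °C. Lysate Renilla luciferase was normalized to well protein (RLU/μg) and expressed as % CREB activity. IC50 came from nonlinear regression.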

HEK 293T cells [3] = assay: Cell uptake by confocal microscopy of FITC-labeled peptides; type: cell-based; settings: FITC-labeled peptides at 10 μmol/L, 4 h
How it was run: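 HEK 293T cells attached overnight, then received FITC-labeled peptides in DMEM (0.1% DMSO) at final 1, 10 and 20 μmol/L for 4 h at 37 °C, 5% CO2. After three PBS washes, cells were DAPI-stained (10 μg/mL, 10 min), washed, methanol-fixed 5 min and imaged by multiphoton laser scanning microscopy. The αB helix of KID served as control peptide.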

HEK 293T cells [4] = assay: Cell uptake by flow cytometry of FITC-labeled peptides; type: cell-based
How it was run: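 Suspended HEK 293T cells (3 × 10^5, DMEM with 10% FBS) were mixed with FITC-labeled peptides in DMEM (0.1% DMSO) at final 1, 10 and 20 μmol/L for 30 min at room temperature in the dark. They were spun at 500×g, washed in staining buffer, resuspended and run on a flow cytometer. Mean fluorescence from two independent experiments was normalized to a reference stapled peptide at 20 μmol/L.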

O=C(Nc1ccc(Cl)cc1)c1cc2ccccc2cc1OP(=O)(O)O [KG-501]
IC50 [1]: 5.4 µM
Inhibition of the KIX/KID interaction (in words) (KIX/KID interaction): no significant inhibition

CC(=O)N[C@@H](Cc1ccc(O)cc1)CN(CC(=O)N[C@@H](CCCCN)CN(CC(=O)N[C@@H](Cc1ccccc1)CN(CC(=O)N[C@H]1CCCCNc2c(F)c(F)c(c(F)c2F)Sc2c(F)c(F)c(c(F)c2F)Sc2c(F)c(F)c(c(F)c2F)NCCCC[C@@H](CN(CC(=O)N[C@@H](C)CN(CC(N)=O)S(C)(=O)=O)S(C)(=O)=O)NC(=O)CN(S(=O)(=O)CC(C)C)C[C@H](CC(C)C)NC(=O)CN(S(=O)(=O)CCN)C1)S(=O)(=O)CC(C)C)S(=O)(=O)CCN)S(C)(=O)=O [Compound S3]
IC50 [2]: 66 µM
Cell uptake by confocal imaging (HEK 293T cells [3]): significant cell uptake
Fold increase of cell uptake compared to linear L3 and stapled S1 (HEK 293T cells [4]): ~4 fold
